The species entered for series [1] is Rattus norvegicus. Kind of series: Activity of rat 3-hydroxyacyl-CoA dehydrogenase S137A mutant. In a few lines: (§1)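 Rat liver HAD enzymes (wild-type, Asn208Ala, Ser137Ala) were incubated with 3-hydroxyacyl-CoA substrates or fluorinated analogs and NAD⁺ cofactor, so the forward reaction oxidizes the 3-hydroxyl to a keto group while NAD⁺ is reduced to NADH. Kinetic studies derived parameters including Vmax.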

The species named for series [2] is Rattus norvegicus. Kind of series: Activity of rat 3-hydroxyacyl-CoA dehydrogenase N208A mutant. In outline:
as §1

Substrate in series [3]: CCCCCC(O)CC(=O)SCCNC(=O)CCNC(=O)[C@H](O)C(C)(C)COP(=O)(O)OP(=O)(O)OC[C@H]1O[C@@H](n2cnc3c(N)ncnc32)[C@H](O)[C@@H]1OP(=O)(O)O
Kind of series: (§2) Activity of rat 3-hydroxyacyl-CoA dehydrogenase. In a few lines: as §1

Substrate in series [4]: CCC/C=C/C(O)C(F)C(=O)SCCNC(=O)CCNC(=O)[C@H](O)C(C)(C)COP(=O)(O)OP(=O)(O)OC[C@H]1O[C@@H](n2cnc3c(N)ncnc32)[C@H](O)[C@@H]1OP(=O)(O)O
The description is as §2. In a few lines:
as §1

Substrate in series [5]: CCC/C=C/C(O)CC(=O)SCCNC(=O)CCNC(=O)[C@H](O)C(C)(C)COP(=O)(O)OP(=O)(O)OC[C@H]1O[C@@H](n2cnc3c(N)ncnc32)[C@H](O)[C@@H]1OP(=O)(O)O
The series is described as §2. In a few lines: as §1

Substrate in series [6]: CCCCCC(O)C(F)C(=O)SCCNC(=O)CCNC(=O)[C@H](O)C(C)(C)COP(=O)(O)OP(=O)(O)OC[C@H]1O[C@@H](n2cnc3c(N)ncnc32)[C@H](O)[C@@H]1OP(=O)(O)O
Described as §2. In outline:
as §1

The Km is the substrate concentration at which the rate is half of its maximum. By Vmax is commonly meant the rate approached at saturating substrate.

Take `CCC/C=C/C(O)C(F)C(=O)SCCNC(=O)CCNC(=O)[C@H](O)C(C)(C)COP(=O)(O)OP(=O)(O)OC[C@H]1O[C@@H](n2cnc3c(N)ncnc32)[C@H](O)[C@@H]1OP(=O)(O)O` (some centres not stated): in series [1], the Km came out at 55.7 µM and the Vmax came out at 0.17 µmol/min/mg. For the same molecule, in series [2], the Km came out at 44.9 µM and the Vmax turned out to be 0.1 µmol/min/mg.
For `CCC/C=C/C(O)CC(=O)SCCNC(=O)CCNC(=O)[C@H](O)C(C)(C)COP(=O)(O)OP(=O)(O)OC[C@H]1O[C@@H](n2cnc3c(N)ncnc32)[C@H](O)[C@@H]1OP(=O)(O)O` (some centres not stated), in series [1], the Km was determined as 53.2 µM and the Vmax was determined as 0.46 µmol/min/mg. For the same molecule, in series [2], the Km turned out to be 49.6 µM and the Vmax stood at 1.08 µmol/min/mg.
With `CCCCCC(O)CC(=O)SCCNC(=O)CCNC(=O)[C@H](O)C(C)(C)COP(=O)(O)OP(=O)(O)OC[C@H]1O[C@@H](n2cnc3c(N)ncnc32)[C@H](O)[C@@H]1OP(=O)(O)O` (some centres not stated), in series [2], the Km was 46.8 µM and the Vmax turned out to be 0.28 µmol/min/mg.

B1: Peroxisomal multifunctional enzyme type 2 (Rattus norvegicus), P97852 (protein)
chain: MASPLRFDGRVVLVTGAGGGLGRAYALAFAERGALVVVNDLGGDFKGVGKGSSAADKVVEEIRRRGGKAVANYDSVEAGEKLVKTALDTFGRIDVVVNNAGILRDRSFSRISDEDWDIIQRVHLRGSFQVTRAAWDHMKKQNYGRIIMTASASGIYGNFGQANYSAAKLGLLGLANTLVIEGRKNNIHCNTIAPNAGSRMTETVMPEDLVEALKPEYVAPLVLWLCHESCEENGGLFEVGAGWIGKLRWERTLGAIVRKRNQPMTPEAVRDNWVKICDFSNASKPKSIQESTGGIIEVLHKIDSEGISQNHTGQVASADASGFAGVVGHKLPSFSSSYTELQCIMYALGVGASVKNPKDLKFVYEGSADFSCLPTFGVIVAQKSLMSGGLAEVPGLSINFAKVLHGEQYLELYKPLPRSGELKCEAVIADILDKGSGIVIVMDVYSYSGKELICYNQFSVFVVGSGGFGGKRTSEKLKAAVAVPSRPPDAVLRDTTSLNQAALYRLSGDSNPLHIDPSFASIAGFEKPILHGLCTFGFSARHVLQQFADNDVSRFKAIKVRFAKPVYPGQTLQTEMWKEGNRIHFQTKVQETGDIVISNAYVDLVPTSGVSAQTPSEGGALQSALVFGEIGRRLKDVGREVVKKVNAVFEWHITKNGNVAAKWTIDLKNGSGEVYQGPAKGSADTTITISDEDFMEVVLGKLNPQNAFFSGRLKARGNIMLSQKLQMILKDYAKL
Take B1: the Km turned out to be 34.6 µM in series [3], 46.8 µM in series [4], 20 µM in series [5] and 69.3 µM in series [6]. Besides, the Vmax came to 10.5 µmol/min/mg in series [3], 11.7 µmol/min/mg in series [4] and 21.8 µmol/min/mg in series [5].
